Assay results: ChEMBL document CHEMBL5303300, “EUbOPEN Chemogenomics Library - Multiplex” (2023)
“And” between values parts separate entries of the source, which are not always exact repeats. Equal entries are not always repeated.

Test system: U2OS
Assay: Multiplex assay against U2OS
Type: toxicity, cell-based
Conditions: human, number of replicates 2
Summary of the method: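 Hoechst33342, BioTracker Green Microtubule Cytoskeleton Dye, MitoTracker Red and Annexin V Alexa Fluor 680 were added to live cells at seeding, and imaging on a CQ1 microscope at 37°C and 5% CO2 followed compound addition. Gating by CellPathfinder machine learning separated cells into Hoechst high-intensity objects or normal cells, then normal cells into healthy, pyknosed or fragmented nuclei, then pyknosed cells into mitotic or apoptotic. Per cents of healthy-nucleus cells are reported for the tubulin, mitochondrial-mass and membrane-permeability phenotypes.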

[1] = 12 h, 1 µM, compound concentration 1 uM
[2] = 12 h, 10 µM, compound concentration 10 uM
[3] = 24 h, 1 µM, compound concentration 1 uM
[4] = 24 h, 10 µM, compound concentration 10 uM
[5] = 48 h, 1 µM, compound concentration 1 uM
[6] = 48 h, 10 µM, compound concentration 10 uM

## Cl.Clc1ccc2nsnc2c1NC1=NCCN1 [TIZANIDINE HYDROCHLORIDE]
[1]
  Population Apoptotic (%): 50% and 55%
  Population Fragmented Nuclei (%): 14% and 4%
  Population Healthy Nuclei (%): 75% and 86%
  Population Hoechst High Intensity Objects (%): 0%
  Population Membrane Permeable-Phenotype (%): 0% and 1%
  Population Mitochondria Different-Phenotype (%): 3% and 0%
  Population Mitotic Cells (%): 50% and 44%
  Population Normal (%): 100%
  Population Pyknosed Nuclei (%): 9%
  Population Tubulin-Different-Phenotype (%): 100% and 96%
[2]
  Population Fragmented Nuclei (%): 7% and 4%
  Population Healthy Nuclei (%): 89% and 87%
  Population Hoechst High Intensity Objects (%): 0%
  Population Membrane Permeable-Phenotype (%): 2% and 0%
  Population Mitochondria Different-Phenotype (%): 0%
  Population Normal (%): 100%
  Population Pyknosed Nuclei (%): 2% and 8%
  Population Tubulin-Different-Phenotype (%): 68% and 97%
[3]
  Population Apoptotic (%): 100% and 58%
  Population Fragmented Nuclei (%): 8% and 3%
  Population Healthy Nuclei (%): 85% and 89%
  Population Hoechst High Intensity Objects (%): 1% and 0%
  Population Membrane Permeable-Phenotype (%): 1%
  Population Mitochondria Different-Phenotype (%): 0% and 1%
  Population Normal (%): 98% and 100%
  Population Pyknosed Nuclei (%): 6% and 7%
  Population Tubulin-Different-Phenotype (%): 100% and 95%
[4]
  Population Fragmented Nuclei (%): 10% and 2%
  Population Healthy Nuclei (%): 89% and 92%
  Population Hoechst High Intensity Objects (%): 0%
  Population Membrane Permeable-Phenotype (%): 0% and 1%
  Population Mitochondria Different-Phenotype (%): 0%
  Population Normal (%): 100%
  Population Pyknosed Nuclei (%): 0% and 5%
  Population Tubulin-Different-Phenotype (%): 77% and 96%
[5]
  Population Apoptotic (%): 40%
  Population Fragmented Nuclei (%): 11%
  Population Healthy Nuclei (%): 78%
  Population Hoechst High Intensity Objects (%): 1%
  Population Membrane Permeable-Phenotype (%): 3%
  Population Mitochondria Different-Phenotype (%): 0%
  Population Mitotic Cells (%): 60%
  Population Normal (%): 98%
  Population Pyknosed Nuclei (%): 10%
  Population Tubulin-Different-Phenotype (%): 97%
  Total Cell Count: 99
[6]
  Population Apoptotic (%): 88% and 38%
  Population Fragmented Nuclei (%): 4% and 2%
  Population Healthy Nuclei (%): 84% and 92%
  Population Hoechst High Intensity Objects (%): 0%
  Population Membrane Permeable-Phenotype (%): 2% and 0%
  Population Mitochondria Different-Phenotype (%): 0%
  Population Normal (%): 100%
  Population Pyknosed Nuclei (%): 10% and 4%
  Population Tubulin-Different-Phenotype (%): 72% and 99%

## COC(=O)Nc1nc2c(s1)-c1c(c(-c3cccnc3)nn1-c1ccc(C3(N(C)C)CC3)cc1)CC2.Cl.Cl
[1]
  Population Apoptotic (%): 100% and 85%
  Population Healthy Nuclei (%): 44% and 73%
  Population Hoechst High Intensity Objects (%): 0%
  Population Mitochondria Different-Phenotype (%): 3% and 12%
  Population Mitotic Cells (%): 0% and 14%
  Population Normal (%): 100% and 99%
  Population Pyknosed Nuclei (%): 4% and 13%
  Population Tubulin-Different-Phenotype (%): 51% and 39%
[2]
  Population Apoptotic (%): 58% and 63%
  Population Fragmented Nuclei (%): 96% and 73%
  Population Hoechst High Intensity Objects (%): 0%
  Population Membrane Permeable-Phenotype (%): 28% and 26%
  Population Mitochondria Different-Phenotype (%): 7% and 15%
  Population Mitotic Cells (%): 41% and 36%
  Population Normal (%): 100% and 99%
  Population Pyknosed Nuclei (%): 1% and 6%
  Population Tubulin-Different-Phenotype (%): 32% and 49%
  Total Cell Count: 1083 and 863
[3]
  Population Apoptotic (%): 83% and 77%
  Population Healthy Nuclei (%): 31% and 74%
  Population Hoechst High Intensity Objects (%): 0% and 1%
  Population Membrane Permeable-Phenotype (%): 5%
  Population Mitochondria Different-Phenotype (%): 0% and 16%
  Population Mitotic Cells (%): 16% and 22%
  Population Normal (%): 100% and 98%
  Population Pyknosed Nuclei (%): 9% and 17%
  Population Tubulin-Different-Phenotype (%): 55% and 39%
[4]
  Population Apoptotic (%): 75% and 71%
  Population Fragmented Nuclei (%): 96% and 74%
  Population Hoechst High Intensity Objects (%): 0%
  Population Membrane Permeable-Phenotype (%): 25% and 13%
  Population Mitochondria Different-Phenotype (%): 21% and 20%
  Population Mitotic Cells (%): 25% and 28%
  Population Normal (%): 99%
  Population Pyknosed Nuclei (%): 1% and 8%
  Population Tubulin-Different-Phenotype (%): 40% and 45%
  Total Cell Count: 1253 and 958
[5]
  Population Apoptotic (%): 85% and 76%
  Population Healthy Nuclei (%): 31% and 63%
  Population Hoechst High Intensity Objects (%): 0%
  Population Membrane Permeable-Phenotype (%): 19% and 10%
  Population Mitochondria Different-Phenotype (%): 9% and 14%
  Population Mitotic Cells (%): 14% and 23%
  Population Normal (%): 100% and 99%
  Population Pyknosed Nuclei (%): 10% and 28%
  Population Tubulin-Different-Phenotype (%): 66% and 45%
[6]
  Population Apoptotic (%): 66% and 70%
  Population Fragmented Nuclei (%): 95% and 76%
  Population Hoechst High Intensity Objects (%): 0%
  Population Membrane Permeable-Phenotype (%): 13% and 23%
  Population Mitochondria Different-Phenotype (%): 13% and 26%
  Population Mitotic Cells (%): 33% and 30%
  Population Normal (%): 100% and 99%
  Population Pyknosed Nuclei (%): 2% and 10%
  Population Tubulin-Different-Phenotype (%): 50% and 51%
  Total Cell Count: 1346 and 1010

## CS(=O)(=O)c1ccc(C(=O)Nc2cc(F)cc(COc3cc(F)c(Br)cc3CN3CC[C@H](O)C3)c2)c(Cl)c1.O=CO
[1]
  Population Apoptotic (%): 33% and 58%
  Population Fragmented Nuclei (%): 2%
  Population Normal (%): 100%
[2]
  Population Apoptotic (%): 60% and 54%
  Population Normal (%): 100%
[3]
  Population Apoptotic (%): 82% and 66%
  Population Fragmented Nuclei (%): 2% and 3%
  Population Normal (%): 100% and 96%
[4]
  Population Apoptotic (%): 61% and 71%
  Population Normal (%): 100% and 99%
[5]
  Population Apoptotic (%): 63% and 88%
  Population Fragmented Nuclei (%): 2% and 1%
  Population Normal (%): 100%
[6]
  Population Apoptotic (%): 94% and 89%
  Population Normal (%): 98%

## NC(=O)c1ccc(-c2nc(-c3ccc4c(c3)OCCO4)c(-c3ccccn3)[nH]2)cc1
[1]
  Population Apoptotic (%): 40% and 85%
  Population Fragmented Nuclei (%): 1% and 4%
  Population Healthy Nuclei (%): 88% and 86%
  Population Hoechst High Intensity Objects (%): 1% and 0%
  Population Membrane Permeable-Phenotype (%): 4% and 1%
  Population Mitochondria Different-Phenotype (%): 0% and 1%
  Population Normal (%): 98% and 100%
  Population Pyknosed Nuclei (%): 9%
  Population Tubulin-Different-Phenotype (%): 53% and 86%
  Total Cell Count: 54 and 150
[2]
  Population Apoptotic (%): 46% and 33%
  Population Healthy Nuclei (%): 78% and 63%
  Population Hoechst High Intensity Objects (%): 0%
  Population Membrane Permeable-Phenotype (%): 4% and 0%
  Population Mitochondria Different-Phenotype (%): 3% and 0%
  Population Mitotic Cells (%): 53% and 66%
  Population Normal (%): 100%
  Population Pyknosed Nuclei (%): 14% and 8%
  Population Tubulin-Different-Phenotype (%): 62% and 39%
[3]
  Population Apoptotic (%): 54% and 64%
  Population Fragmented Nuclei (%): 2% and 1%
  Population Healthy Nuclei (%): 84% and 92%
  Population Hoechst High Intensity Objects (%): 0%
  Population Membrane Permeable-Phenotype (%): 1%
  Population Mitochondria Different-Phenotype (%): 0%
  Population Mitotic Cells (%): 45% and 35%
  Population Normal (%): 100%
  Population Pyknosed Nuclei (%): 13% and 6%
  Population Tubulin-Different-Phenotype (%): 56% and 92%
  Total Cell Count: 84 and 214
[4]
  Population Healthy Nuclei (%): 86% and 65%
  Population Hoechst High Intensity Objects (%): 0%
  Population Membrane Permeable-Phenotype (%): 3% and 0%
  Population Mitochondria Different-Phenotype (%): 4% and 3%
  Population Normal (%): 99% and 100%
  Population Pyknosed Nuclei (%): 9% and 2%
  Population Tubulin-Different-Phenotype (%): 59% and 48%
[5]
  Population Apoptotic (%): 52% and 74%
  Population Fragmented Nuclei (%): 6% and 3%
  Population Healthy Nuclei (%): 82% and 90%
  Population Hoechst High Intensity Objects (%): 0%
  Population Membrane Permeable-Phenotype (%): 0% and 1%
  Population Mitochondria Different-Phenotype (%): 0%
  Population Mitotic Cells (%): 47% and 25%
  Population Normal (%): 100%
  Population Pyknosed Nuclei (%): 10% and 6%
  Population Tubulin-Different-Phenotype (%): 62% and 95%
[6]
  Population Apoptotic (%): 77% and 78%
  Population Fragmented Nuclei (%): 21% and 7%
  Population Healthy Nuclei (%): 66% and 78%
  Population Hoechst High Intensity Objects (%): 0%
  Population Membrane Permeable-Phenotype (%): 8% and 3%
  Population Mitochondria Different-Phenotype (%): 4% and 2%
  Population Mitotic Cells (%): 22% and 21%
  Population Normal (%): 100%
  Population Pyknosed Nuclei (%): 12% and 14%
  Population Tubulin-Different-Phenotype (%): 61% and 67%

## CC(C)c1cc(-c2ccc(F)c3ccccc23)nc(N)n1
[1]
  Population Apoptotic (%): 35% and 50%
  Population Fragmented Nuclei (%): 2% and 12%
  Population Healthy Nuclei (%): 88% and 81%
  Population Hoechst High Intensity Objects (%): 0%
  Population Membrane Permeable-Phenotype (%): 1% and 7%
  Population Mitochondria Different-Phenotype (%): 0%
  Population Mitotic Cells (%): 65% and 50%
  Population Normal (%): 100%
  Population Pyknosed Nuclei (%): 8% and 6%
  Population Tubulin-Different-Phenotype (%): 88% and 44%
[2]
  Population Apoptotic (%): 66% and 52%
  Population Healthy Nuclei (%): 52% and 84%
  Population Hoechst High Intensity Objects (%): 0%
  Population Mitotic Cells (%): 33% and 48%
  Population Normal (%): 100%
  Population Pyknosed Nuclei (%): 15% and 10%
  Population Tubulin-Different-Phenotype (%): 80% and 71%
[3]
  Population Fragmented Nuclei (%): 3% and 8%
  Population Healthy Nuclei (%): 86% and 82%
  Population Hoechst High Intensity Objects (%): 0%
  Population Membrane Permeable-Phenotype (%): 0% and 7%
  Population Mitochondria Different-Phenotype (%): 0%
  Population Mitotic Cells (%): 47% and 100%
  Population Normal (%): 100%
  Population Pyknosed Nuclei (%): 9% and 10%
  Population Tubulin-Different-Phenotype (%): 89% and 41%
[4]
  Population Apoptotic (%): 100% and 65%
  Population Healthy Nuclei (%): 58% and 86%
  Population Hoechst High Intensity Objects (%): 0%
  Population Membrane Permeable-Phenotype (%): 11% and 3%
  Population Mitochondria Different-Phenotype (%): 11% and 1%
  Population Normal (%): 100%
  Population Pyknosed Nuclei (%): 6% and 8%
  Population Tubulin-Different-Phenotype (%): 55% and 72%
[5]
  Population Fragmented Nuclei (%): 13% and 3%
  Population Healthy Nuclei (%): 83% and 90%
  Population Hoechst High Intensity Objects (%): 0%
  Population Membrane Permeable-Phenotype (%): 1% and 2%
  Population Mitochondria Different-Phenotype (%): 1% and 0%
  Population Mitotic Cells (%): 100% and 60%
  Population Normal (%): 100%
  Population Pyknosed Nuclei (%): 2% and 6%
  Population Tubulin-Different-Phenotype (%): 57% and 93%
[6]
  Population Apoptotic (%): 83% and 59%
  Population Healthy Nuclei (%): 62% and 90%
  Population Hoechst High Intensity Objects (%): 0%
  Population Mitotic Cells (%): 16% and 40%
  Population Normal (%): 100%
  Population Tubulin-Different-Phenotype (%): 60% and 84%
